Measurements published in ChEMBL document CHEMBL4219025 (J Med Chem, 2018).
Activity calls are given as the source filed them. The calls are words filed in the database; no cut-off is given here.

How the values were obtained:
[1] = target: T1, Protein cereblon/NAD-dependent protein deacetylase sirtuin-2 (Homo sapiens) (UniProt Q8IXJ6+Q96SW2); assay: Induction of cereblon-mediated Sirt2 degradation in human HeLa cells at 0.05 to 5 uM after 4 hrs by Western blot method; assay type: cell-based
In short: (§1)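 HeLa cells in DMEM high glucose with 10% FCS, 37 °C, 5% CO2; 2x10^5 cells per 6-well (endogenous Sirt1/Sirt2) or 2x10^4 EGFP-Sirt2-HeLa per 24-well. Cycloheximide applied before compound (5 µg/ml 6-well, 3 µg/ml 24-well); 4 h default incubation, DMSO controls. Lysed in reducing sample buffer, 10% SDS-PAGE, PVDF, rabbit anti-Sirt2/Sirt1/GAPDH 1:5000, ECL; background-subtracted band intensities normalized to mean control.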

[2] = target: T2, NAD-dependent protein deacetylase sirtuin-1 (Homo sapiens, UniProt Q96EB6); assay: Inhibition of recombinant human GST-tagged Sirt1 (133 to 747 residues) using Z-(Ac)Lys-AMC as substrate measured after 4 hrs by high-throughput fluorescence based assay
T2 sequence (Q96EB6 whole entry): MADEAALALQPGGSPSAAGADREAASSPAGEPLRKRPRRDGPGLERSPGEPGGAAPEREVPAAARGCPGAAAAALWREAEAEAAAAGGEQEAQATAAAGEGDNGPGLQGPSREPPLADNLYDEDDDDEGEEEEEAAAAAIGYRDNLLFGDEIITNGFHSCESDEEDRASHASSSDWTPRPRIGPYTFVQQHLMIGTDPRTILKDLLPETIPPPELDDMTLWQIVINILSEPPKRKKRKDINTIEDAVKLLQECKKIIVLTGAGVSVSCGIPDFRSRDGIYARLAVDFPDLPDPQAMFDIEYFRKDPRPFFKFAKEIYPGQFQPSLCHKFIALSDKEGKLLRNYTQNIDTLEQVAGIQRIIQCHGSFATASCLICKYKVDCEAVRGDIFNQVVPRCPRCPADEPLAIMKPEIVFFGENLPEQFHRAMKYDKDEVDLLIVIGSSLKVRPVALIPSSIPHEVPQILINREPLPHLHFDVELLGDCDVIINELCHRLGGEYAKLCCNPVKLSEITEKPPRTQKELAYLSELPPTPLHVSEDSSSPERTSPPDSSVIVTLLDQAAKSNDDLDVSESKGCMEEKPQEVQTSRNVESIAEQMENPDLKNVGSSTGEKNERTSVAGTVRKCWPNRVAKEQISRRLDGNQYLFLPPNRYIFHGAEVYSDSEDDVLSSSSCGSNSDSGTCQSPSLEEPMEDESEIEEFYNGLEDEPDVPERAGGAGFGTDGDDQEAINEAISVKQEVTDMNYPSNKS

[3] = target: T3, NAD-dependent protein deacetylase sirtuin-3, mitochondrial (Homo sapiens, UniProt Q9NTG7); assay: Inhibition of recombinant human His10-tagged Sirt3 (118 to 395 residues) expressed in Escherichia coli BL21(DE3) using Z-(Ac)Lys-AMC as substrate measured after 4 hrs by high-throughput fluorescence based assay
T3 sequence (Q9NTG7 whole entry): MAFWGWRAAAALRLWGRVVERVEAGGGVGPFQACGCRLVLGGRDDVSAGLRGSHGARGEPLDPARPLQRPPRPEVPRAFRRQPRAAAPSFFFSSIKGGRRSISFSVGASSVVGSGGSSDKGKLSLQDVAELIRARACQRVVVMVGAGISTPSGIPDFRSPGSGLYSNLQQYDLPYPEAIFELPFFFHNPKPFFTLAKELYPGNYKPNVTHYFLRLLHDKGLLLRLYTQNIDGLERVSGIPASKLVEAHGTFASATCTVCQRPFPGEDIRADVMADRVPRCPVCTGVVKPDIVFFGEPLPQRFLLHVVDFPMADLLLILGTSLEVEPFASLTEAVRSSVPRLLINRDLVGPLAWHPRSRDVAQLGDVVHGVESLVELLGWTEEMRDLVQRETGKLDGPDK

[4] = target: T4, NAD-dependent protein deacetylase sirtuin-2 (Homo sapiens, UniProt Q8IXJ6); assay: Inhibition of recombinant human His10-tagged Sirt2 (56 to 356 residues) expressed in Escherichia coli BL21(DE3) using Z-(Ac)Lys-AMC as substrate measured after 4 hrs by high-throughput fluorescence based assay
T4 sequence (Q8IXJ6 whole entry): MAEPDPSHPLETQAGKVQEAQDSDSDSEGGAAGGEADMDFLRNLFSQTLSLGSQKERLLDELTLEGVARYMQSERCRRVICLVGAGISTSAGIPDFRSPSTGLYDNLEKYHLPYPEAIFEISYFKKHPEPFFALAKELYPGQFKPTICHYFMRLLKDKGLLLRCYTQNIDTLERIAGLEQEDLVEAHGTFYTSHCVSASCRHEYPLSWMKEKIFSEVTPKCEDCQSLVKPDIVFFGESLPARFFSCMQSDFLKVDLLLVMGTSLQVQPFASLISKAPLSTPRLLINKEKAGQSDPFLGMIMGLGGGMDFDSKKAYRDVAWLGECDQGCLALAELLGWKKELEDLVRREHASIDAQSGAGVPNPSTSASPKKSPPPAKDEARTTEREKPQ

[5] = target: T1, Protein cereblon/NAD-dependent protein deacetylase sirtuin-2 (Homo sapiens); assay: Induction of cereblon-mediated Sirt2 degradation in human HeLa cells at 10 uM after 2 hrs by Western blot method; assay type: cell-based; in short: as §1
[6] = target: T1, Protein cereblon/NAD-dependent protein deacetylase sirtuin-2 (Homo sapiens); assay: Induction of cereblon-mediated EGFP-fused Sirt2 degradation in human HeLa cells assessed as increase in tubulin acetlyation at 10 uM after 4 hrs by DAPI dye-based immunofluorescent microscopic analysis; assay type: cell-based
[7] = target: Protein cereblon/NAD-dependent protein deacetylase sirtuin-1 (Homo sapiens) (UniProt Q96EB6+Q96SW2); assay: Induction of cereblon-mediated Sirt1 degradation in human HeLa cells at 10 uM after 1 to 6 hrs by Western blot method; assay type: cell-based; in short: as §1
[8] = target: T1, Protein cereblon/NAD-dependent protein deacetylase sirtuin-2 (Homo sapiens); assay: Induction of cereblon-mediated Sirt2 degradation in human HeLa cells at 10 uM after 1 to 6 hrs by Western blot method; assay type: cell-based; in short: as §1
[9] = target: T1, Protein cereblon/NAD-dependent protein deacetylase sirtuin-2 (Homo sapiens); assay: Induction of cereblon-mediated EGFP-fused Sirt2 (unknown origin) degradation expressed in human HeLa cells at 10 uM after 4 hrs in presence of 2-(4,6-dimethylpyrimidin-2-ylthio)-N-(5-(3-((1-(2-methoxyethyl)-1H-1,2,3-triazol-4-yl)methoxy)benzyl)thiazol-2-yl)acetamide and proteosome inhibitor MG132 by Western blot method; assay type: cell-based; in short: as §1
[10] = target: T1, Protein cereblon/NAD-dependent protein deacetylase sirtuin-2 (Homo sapiens); assay: Induction of cereblon-mediated EGFP-fused Sirt2 (unknown origin) degradation expressed in human HeLa cells at 10 uM after 4 hrs by Hoechst 33342 staining-based fluorescent microscopic method; assay type: cell-based
In short: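 Live EGFP-Sirt2-expressing HeLa cells: 2x10^4 cells seeded on glass imaging dishes in complete medium overnight, treated with 10 μM compound for 4 h (DMSO controls), medium switched to phenol red-free DMEM, nuclei stained 0.5 µg/mL Hoechst 33342 for 5 min; confocal live imaging with 40× oil objective.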

[11] = target: T1, Protein cereblon/NAD-dependent protein deacetylase sirtuin-2 (Homo sapiens); assay: Induction of cereblon-mediated Sirt2 degradation in human HeLa cells after 4 hrs by Western blot method; assay type: cell-based; in short: as §1

T1 sequence (Q96SW2 whole entry, looked up, one chain of several): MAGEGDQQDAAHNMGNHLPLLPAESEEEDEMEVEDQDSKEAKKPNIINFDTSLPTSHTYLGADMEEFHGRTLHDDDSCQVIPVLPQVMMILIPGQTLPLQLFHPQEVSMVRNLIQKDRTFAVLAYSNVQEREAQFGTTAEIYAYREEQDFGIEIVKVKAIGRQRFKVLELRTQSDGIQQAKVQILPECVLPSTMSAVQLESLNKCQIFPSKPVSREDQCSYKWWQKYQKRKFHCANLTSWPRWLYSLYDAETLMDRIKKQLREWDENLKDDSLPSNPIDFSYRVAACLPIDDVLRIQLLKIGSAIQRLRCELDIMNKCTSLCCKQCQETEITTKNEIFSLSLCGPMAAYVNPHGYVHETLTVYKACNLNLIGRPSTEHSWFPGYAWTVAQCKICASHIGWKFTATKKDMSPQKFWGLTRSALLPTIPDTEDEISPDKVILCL
Sequence of Protein cereblon/NAD-dependent protein deacetylase sirtuin-1 (Homo sapiens) (Q96SW2 whole entry, looked up, one chain of several): as above

SMILES | IC50 [2] | IC50 [3] | IC50 [4] | further results
O=C1CCC(N2C(=O)c3ccccc3C2=O)C(=O)N1 (stereo not given) | – | – | – | Activity [1]: inactive
Cc1cc(C)nc(SCC(=O)Nc2ncc(Cc3cccc4ccc(Cl)cc34)s2)n1 | > 100 µM | – | – | –
Cc1cc(C)nc(SCC(=O)Nc2ncc(Cc3cccc(OCc4cn(CCOCCOCCOCCOCCOCCOCCOCCOCCOCCOCCOCCNC(=O)CCCCC5SCC6NC(=O)NC65)nn4)c3)s2)n1 (stereo not given) | > 100 µM | > 100 µM | 0.31 µM | –
C#CCOc1cccc(Cc2cnc(NC(=O)CSc3nc(C)cc(C)n3)s2)c1 | > 100 µM | – | 2.4 µM | –
COCCn1cc(COc2cccc(Cc3cnc(NC(=O)CSc4nc(C)cc(C)n4)s3)c2)nn1 | 100 µM | > 100 µM | – | Activity [1]: inactive

Continued, in another order:

IC50 [2] | IC50 [3] | IC50 [4] | SMILES | further results
> 100 µM | > 100 µM | – | Cc1cc(C)nc(SCC(=O)Nc2ncc(Cc3cccc4ccccc34)s2)n1 | –
> 100 µM | > 100 µM | 0.16 µM | Cc1cc(C)nc(SCC(=O)Nc2ncc(Cc3cccc(OCc4cn(Cc5ccccc5)nn4)c3)s2)n1 | –
> 100 µM | > 100 µM | 0.25 µM | Cc1cc(C)nc(SCC(=O)Nc2ncc(Cc3cccc(OCc4cn(CCCCNC(=O)COc5cccc6c5C(=O)N(C5CCC(=O)NC5=O)C6=O)nn4)c3)s2)n1 (stereo not given) | Activity [5]: Active; Activity [6]: Active; Activity [7]: inactive; Activity [8]: Active; Activity [9]: inactive; Activity [10]: Active; Activity [11]: Dose-dependent effect
